Numbered stars: 1 amine (or outer) side, 2 acyl side, 3 side chain; on linkers, the order of the positions; unused ones are H or OH. Bridge positions count the residues as written; N and C are the ends. Peptide text beside a SMILES is read from it. X1 = O=C(CC1(S[*:2])CCCCC1)[*:1] Where only a bound is given, the exact number is not on record here.

This is an account of results in ChEMBL document CHEMBL1122039, “Design of more potent and selective antagonists of the antidiuretic responses to arginine-vasopressin devoid of antidiuretic agonism” (J Med Chem, 1982).

Test [1] is filed under the species Rattus norvegicus. The test is described as follows: Antiantidiuretic activity in rats. In kind it is functional, organism-based. The note with it: Urine, read-out: pA2 (converted). Summed up:
(§1)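 Antidiuretic assay in rats under ethanol anesthesia. Antagonist given at two doses, a high and a low one. The USP posterior pituitary standard was injected 20 min later, or 10 min later for non-agonist analogues.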

The species named for test [2] is Rattus norvegicus. Kind of test: In vitro anti-oxytocic activity in rat uterus (0.5 mM Mg2+). In kind it is functional. The note with it: read-out: pA2 (converted).
Test [3] is filed under the species Rattus norvegicus. Kind of test: Antivasopressor activity in rats. Conditions: read-out: pA2 (converted). In kind it is functional, organism-based. The method in brief: (§2)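 Intravenous vasopressor assay in phenoxybenzamine-treated rats under urethane anesthesia, with the USP posterior pituitary standard as agonist. Antagonist given at a high and a low dose.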

A short description of test [4]: ED ratio (anti-vasopressor ED/antiantidiuretic ED) of the compound. In kind it is functional, Urine.
Test [5] in a line: Selectivity ratio for antioxyticic potency to antidiuretic potency. In kind it is functional, Urine.
A short description of test [6]: Selectivity ratio for anti-vasopressor potency to antidiuretic potency. In kind it is functional, Urine.
Test [7] concerns Rattus norvegicus. The test is described as follows: In vivo anti-oxytocic activity in rat uterus. In kind it is functional, organism-based. Conditions: read-out: pA2 (converted).
Test [8] can be described thus: ED ratio (anti-oxytocic ED/antiantidiuretic ED) of the compound. In kind it is functional, Urine.
The species entered for test [9] is Rattus norvegicus. The test is described as follows: In vitro anti-oxytocic activity in rat uterus (no Mg2+). In kind it is functional. Conditions: read-out: pA2 (converted).
The species entered for test [10] is Rattus norvegicus. Kind of test: Effective dose required for anti-oxytocic activity in rat uterus. In kind it is functional.
For test [11], the species on record is Rattus norvegicus. The test is described as follows: Effective dose required for anti-vasopressor activity in phenoxybenzamine-treated rats under urethane anesthesia. In kind it is functional. Summed up:
as §2

The species entered for test [12] is Rattus norvegicus. Kind of test: Effective dose required for antiantidiuretic activity in rats. In kind it is functional, Urine. The method in brief:
as §1

For `CC(C)[C@@H]1NC(=O)[C@H](Cc2ccccc2)NC(=O)[C@@H](Cc2ccc(O)cc2)NC(=O)CC2(CCCCC2)SSC[C@@H](C(=O)N2CCC[C@H]2C(=O)N[C@@H](CCCN=C(N)N)C(=O)NCC(N)=O)NC(=O)[C@H](CC(N)=O)NC1=O`, the Kb in test [1] was 30.9 nM; in test [2] it was 16.6 nM; in [3], 3.89 nM; in test [7], 97.7 nM; in test [9], 7.76 nM. For the same molecule, the ED ratio is 0.13 in test [4] and 3.1 in test [8]. Also, the Selectivity in test [5] and in test [6] was 1 in each case. Further, in [10], the Effective dose stood at 6.9 nM/kg.

Regarding `CC[C@@H](C)[C@H]1NC(=O)CC2(CCCCC2)SSC[C@@H](C(=O)N2CCC[C@H]2C(=O)N[C@@H](CCCN=C(N)N)C(=O)NCC(N)=O)NC(=O)[C@H](CC(N)=O)NC(=O)[C@H](C(C)C)NC(=O)[C@H](Cc2ccccc2)NC1=O`, the Kb in [1] was 10.5 nM; in test [3], 115 nM; in test [7], 617 nM; in test [9] it was 10.5 nM. For the same molecule, the Effective dose in test [11] is 8.2 nM/kg; in test [12] it was 0.7 nM/kg; in test [10], 44 nM/kg.

On to `CC(C)[C@@H]1NC(=O)[C@H](Cc2ccccc2)NC(=O)[C@@H](Cc2ccccc2)NC(=O)CC2(CCCCC2)SSC[C@@H](C(=O)N2CCC[C@H]2C(=O)N[C@@H](CCCN=C(N)N)C(=O)NCC(N)=O)NC(=O)[C@H](CC(N)=O)NC1=O`, for which the Kb is 8.51 nM in [1], 8.71 nM in test [3] and 120 nM in [7]. Besides, the Effective dose in test [11] was 0.58 nM/kg; in test [12], 0.67 nM/kg; in test [10] it was 8.9 nM/kg.

Consider `CC(C)[C@@H]1NC(=O)[C@H](Cc2ccccc2)NC(=O)[C@@H](Cc2ccc(O)cc2)NC(=O)CC2(CCCCC2)SSC[C@@H](C(=O)N2CCC[C@H]2C(=O)N[C@H](CCCN=C(N)N)C(=O)NCC(N)=O)NC(=O)[C@H](CC(N)=O)NC1=O`, for which the Kb in test [1] was 93.3 nM; in [2] it was 16.6 nM; in test [3], 8.91 nM; in test [7], 117 nM; in [9], 10.2 nM. Moreover, the Effective dose turned out to be 0.6 nM/kg in test [11], 6.3 nM/kg in test [12] and 8.1 nM/kg in test [10].

`CC(C)[C@@H]1NC(=O)[C@H](Cc2ccccc2)NC(=O)[C@@H](CCCN=C(N)N)NC(=O)CC2(CCCCC2)SSC[C@@H](C(=O)N2CCC[C@H]2C(=O)N[C@@H](CCCN=C(N)N)C(=O)NCC(N)=O)NC(=O)[C@H](CC(N)=O)NC1=O`: the Kb in test [1] is above 1260 nM; in test [3] it was 3980 nM; in test [9] it was above 10000 nM. In addition, the Effective dose is around 260 nM/kg in test [11] and above 90 nM/kg in test [12].

As for `CC(C)[C@@H]1NC(=O)[C@H](Cc2ccccc2)NC(=O)[C@@H](C)NC(=O)CC2(CCCCC2)SSC[C@@H](C(=O)N2CCC[C@H]2C(=O)N[C@@H](CCCN=C(N)N)C(=O)NCC(N)=O)NC(=O)[C@H](CC(N)=O)NC1=O`, the Kb was 9770 nM in [2], 1620 nM in [3] and 692 nM in test [9]. The Effective dose in test [11] worked out at 177 nM/kg.

In the case of `CC(C)[C@@H]1NC(=O)[C@H](Cc2ccccc2)NC(=O)[C@@H](C(C)C)NC(=O)CC2(CCCCC2)SSC[C@@H](C(=O)N2CCC[C@H]2C(=O)N[C@@H](CCCN=C(N)N)C(=O)NCC(N)=O)NC(=O)[C@H](CC(N)=O)NC1=O`, the Kb in [1] is 33.1 nM; in [2], 129 nM; in [3] it was 389 nM; in test [7], 3240 nM; in test [9], 12.6 nM. Further, the ED ratio in test [4] is recorded as 12; in test [8], 96. Besides, the Selectivity in test [5] turned out to be 31; in test [6], 92. For the same molecule, the Effective dose in [11] stood at 27 nM/kg; in test [12] it was 2.3 nM/kg; in [10], 220 nM/kg.

Turning to `CC(C)C[C@H]1NC(=O)CC2(CCCCC2)SSC[C@@H](C(=O)N2CCC[C@H]2C(=O)N[C@@H](CCCN=C(N)N)C(=O)NCC(N)=O)NC(=O)[C@H](CC(N)=O)NC(=O)[C@H](C(C)C)NC(=O)[C@H](Cc2ccccc2)NC1=O`, the Kb was 16.2 nM in [1]; 41.7 nM in test [2]; 355 nM in test [3]; 891 nM in test [7]; 47.9 nM in test [9]. In addition, the ED ratio in test [4] worked out at 22; in test [8], 51. Further, the Selectivity was found to be 16 in test [5] and 170 in test [6]. The Effective dose in test [11] is 26 nM/kg; in test [12], 1.2 nM/kg; in [10] it was 61 nM/kg.

Regarding `CC(C)[C@@H]1NC(=O)[C@H](Cc2ccccc2)NC(=O)[C@H](Cc2ccc(O)cc2)NC(=O)CC2(CCCCC2)SSC[C@@H](C(=O)N2CCC[C@H]2C(=O)N[C@@H](CCCN=C(N)N)C(=O)NCC(N)=O)NC(=O)[C@H](CC(N)=O)NC1=O`, the Kb was 49 nM in [2], 10.7 nM in test [3], 339 nM in test [7] and 45.7 nM in [9]. In test [10], this molecule came in with an Effective dose of 26 nM/kg.

Consider `CC(C)[C@@H]1NC(=O)[C@H](Cc2ccccc2)NC(=O)CNC(=O)CC2(CCCCC2)SSC[C@@H](C(=O)N2CCC[C@H]2C(=O)N[C@@H](CCCN=C(N)N)C(=O)NCC(N)=O)NC(=O)[C@H](CC(N)=O)NC1=O` (GFVNCPRG-NH2; linker N-5 via X1), for which the values for the Kb in test [2] and in test [9] were above 20000 nM and 2880 nM, respectively.
